Measured values reported in ChEMBL document CHEMBL4184153, “Optimization of a series of heterocycles as survival motor neuron gene transcription enhancers” (Bioorg Med Chem Lett, 2017).
Converted amounts (≈) assume the structure as drawn. The source made the active and inactive calls. The calls are words filed in the database; no cut-off is given here.

Key:
[1] = test system: HEK293; assay: Activation of SMN2 gene (unknown origin) transcription in HEK293 cells expressing SMN2-luc assessed as increase in SMN2 mRNA level at 0.1 to 50 uM after 24 hrs by luciferase reporter gene assay relative to control; type: cell-based
Procedure, shortened: (§1)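 Luciferase reporter read-out of SMN2 expression; compounds tested at various concentrations (0.1 – 50 μM) against 0.1% DMSO controls. Dose-response curves fitted to give EC50 and percent maximum increase in SMN2 expression; values mean ± S.E.M.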

[2] = Half life in mouse microsomes; type: ADME, Microsome
[3] = Aqueous solubility of the compound at pH 7.4; type: physicochemical; settings: aqueous medium
[4] = Activation of SMN2 gene (unknown origin) transcription in HEK293 cells expressing SMN2-luc assessed as increase in SMN2 mRNA level after 24 hrs by luciferase reporter gene assay; type: cell-based; settings: HEK293, 24 h; procedure, shortened: as §1
[5] = species: Homo sapiens; assay: Increase in SMN2 mRNA expression in SMA derived human fibroblasts assessed as increase in SMN protein aggregates (Gems)
[6] = test system: HEK293; assay: Activation of SMN1 gene (unknown origin) transcription in HEK293 cells assessed as increase in SMN1 exon 7 transcript level after 24 hrs by qRT-PCR analysis; type: cell-based
[7] = test system: HEK293; assay: Activation of SMN2 gene (unknown origin) transcription in HEK293 cells expressing SMN2-luc assessed as increase in SMN2 mRNA level after 24 hrs by qRT-PCR analysis; type: cell-based
[8] = test system: Mus musculus; assay: Increase in life span of SMNdelta7 SMA mouse model assessed as median survival days at 20 mg/kg, ip, administered once daily beginning at PND2 (reference value: 6 days)
[9] = species: Homo sapiens; assay: Increase in SMN2 mRNA expression in SMA derived human fibroblasts assessed as increase in SMN protein level
[10] = biological target: Survival motor neuron protein (Homo sapiens, UniProt Q16637); assay: Stabilization of human SMN protein expressed in HEK293 cells expressing SMN2 promoter after 24 hrs by luciferase reporter gene assay; type: cell-based
Chain of Survival motor neuron protein (Q16637 whole entry): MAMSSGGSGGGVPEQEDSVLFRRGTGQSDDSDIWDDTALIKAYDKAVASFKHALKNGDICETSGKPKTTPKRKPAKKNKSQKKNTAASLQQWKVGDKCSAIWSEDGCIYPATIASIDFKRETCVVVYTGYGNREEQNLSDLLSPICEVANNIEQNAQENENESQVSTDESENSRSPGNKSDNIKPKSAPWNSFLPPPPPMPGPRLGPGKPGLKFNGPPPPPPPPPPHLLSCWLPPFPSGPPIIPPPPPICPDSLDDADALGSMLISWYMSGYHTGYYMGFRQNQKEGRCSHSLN

Row | SMILES | Emax [1] [%] | EC50 [4] [µM] | Activity [1] | further results
1 | COc1cc2c(c(OC)c1OC)C(c1cc(Cl)ccc1F)OCC(=O)N2 (stereo not given) | 150 | 5.9 |  | half-life [2]: 3 min; solubility [3]: 58 µM (≈ 22.1 µg/mL)
2 | COc1cccc(C2NC(=O)Nc3cc(OC)c(OC)c(OC)c32)c1 (stereo not given) | 100 | 18 |  | 
3 | COc1cc2c(c(OC)c1OC)C(c1cc(C#N)ccc1F)NC(=O)N2 (stereo not given) |  |  | inactive | 
4 | COc1cc2c(c(OC)c1OC)C(c1cc(Cl)ccc1F)OCC(=O)N2C (stereo not given) |  |  | inactive | 
5 | COc1cc2c(c(OC)c1OC)C(c1cc(Cl)ccc1F)NC(=O)N2 (racemic) | 263 | 4.1 |  | fold change (FC) [5]: 2; Activity [6]: Active; Activity [7]: Active; median survival [8]: 15 days; half-life [2]: 20 min; solubility [3]: 91 µM (≈ 33.4 µg/mL); fold change (FC) [9]: 2
6 | COc1cc2c(c(OC)c1OC)C(c1cc(Cl)ccc1F)OC(C)C(=O)N2 (mixture of isomers) | 125 | 2.6 |  | 
7 | COc1cc2c(c(OC)c1OC)C(c1ccccc1F)CC(=O)N2 (stereo not given) |  |  | inactive | 
8 | COc1cc2c(c(OC)c1OC)C(c1cc(Br)ccc1F)CC(=O)N2C (stereo not given) |  |  | inactive | 
9 | COc1ccc(Cl)cc1C1NC(=O)Nc2cc(OC)c(OC)c(OC)c21 (stereo not given) | 225 | 3.6 |  | 
10 | COc1cc2c(c(OC)c1OC)C(c1cc(C)ccc1F)NC(=O)N2 (stereo not given) | 125 | 4.3 |  | 
11 | COc1cc2c(c(OC)c1OC)C(c1ccc(F)cc1)NC(=O)N2 (stereo not given) | 150 | 14 |  | 
12 | COc1cc2c(c(OC)c1OC)C(c1cc(Cl)ccc1F)=NCC(=O)N2 | 125 | 8.4 |  | 
13 | COc1cc2c(c(OC)c1OC)C(c1cc(Br)ccc1F)C(C)C(=O)N2 (mixture of isomers) |  |  | inactive | 
14 | COc1cc(Cl)ccc1C1NC(=O)Nc2cc(OC)c(OC)c(OC)c21 (stereo not given) | 200 | 7.8 |  | 
15 | CCCN1C(=O)Nc2cc(OC)c(OC)c(OC)c2C1c1cccc(Cl)c1 (stereo not given) | 100 | 5.2 |  | 
16 | COc1cc2c(c(OC)c1OC)C(c1ccccc1F)N(C)C(=O)N2 (stereo not given) | 100 to 180 | 6 to 10 |  | 
17 | COc1cc2c(c(OC)c1OC)C(c1cccc(Cl)c1Cl)CC(=O)N2 (stereo not given) |  |  | inactive | 
18 | COc1cc2c(c(OC)c1OC)C(c1ccc(Cl)cc1Cl)CC(=O)N2 (stereo not given) |  |  | inactive | 
19 | COc1cc2c(c(OC)c1OC)C(c1cc(F)ccc1F)CC(=O)N2 (stereo not given) |  |  | inactive | 
20 | COc1ccc2c(c1OC)C(c1cc(Br)ccc1F)CC(=O)N2 (stereo not given) |  |  | inactive | 
21 | COc1cc2c(c(OC)c1OC)C(c1ccc(Cl)cc1F)NC(=O)N2 (stereo not given) | 150 | 6.3 |  | 

Row | SMILES | Emax [1] [%] | EC50 [4] [µM] | Activity [1] | further results
22 | CC(C)c1cc(C(=O)Nc2ccc(F)c(Cl)c2)no1 | 242 |  |  | EC50 [10]: 1.8 µM
23 | COc1cc2c(c(OC)c1OC)C(c1cc(C(N)=O)ccc1F)CC(=O)N2 (stereo not given) |  |  | inactive | 
24 | COc1cc2c(c(OC)c1OC)C(c1ccc(Cl)c(Cl)c1)CC(=O)N2 (stereo not given) |  |  | inactive | 
25 | COc1cc2c(c(OC)c1OC)C(c1ccc(F)c(F)c1)CC(=O)N2 (stereo not given) |  |  | inactive | 
26 | COc1cc2c(c(OC)c1OC)C(c1cccc(F)c1)NC(=O)N2 (stereo not given) | 150 | 25 |  | 
27 | COc1cc2c(c(OC)c1)C(c1cc(Br)ccc1F)CC(=O)N2 (stereo not given) |  |  | inactive | 
28 | COc1cc2c(c(OC)c1OC)C(C)(c1cc(Cl)ccc1F)OCC(=O)N2 (stereo not given) |  |  | inactive | 
29 | COc1cc2c(c(OC)c1OC)C(c1cc(C#N)ccc1F)CC(=O)N2 (stereo not given) |  |  | inactive | 
30 | COc1cc2c(c(OC)c1OC)C(c1cccc(Br)c1)CC(=O)N2 (stereo not given) |  |  | inactive | 
31 | COc1cc2c(c(OC)c1OC)C(c1cc(Cl)ccc1F)CC(=O)N2 (stereo not given) | 150 | 12 |  | 
32 | COc1cc2c(c(OC)c1OC)C(c1cc(Br)ccc1F)CC(=O)N2 (stereo not given) | 186 | 8.3 |  | solubility [3]: < 1 µM
33 | COc1cc2[nH]c(=O)nc(-c3cc(Cl)ccc3F)c2c(OC)c1OC |  |  | inactive | 
34 | COc1ccc(C2NC(=O)Nc3cc(OC)c(OC)c(OC)c32)cc1 (stereo not given) |  |  | inactive | 
35 | COc1cc2c(c(OC)c1OC)C(c1ccc(Cl)cc1)NC(=O)N2 (stereo not given) | 150 | 6.6 |  | 
36 | COc1ccccc1C1NC(=O)Nc2cc(OC)c(OC)c(OC)c21 (stereo not given) |  |  | inactive | 
37 | COc1cc2c(c(OC)c1OC)C(c1cc(Cl)ccc1F)OC(=O)N2 (stereo not given) | 125 |  |  | 
38 | COc1cc2c(c(OC)c1OC)C(c1cc([N+](=O)[O-])ccc1F)CC(=O)N2 (stereo not given) |  |  | inactive | 
39 | COc1ccc(F)c(C2NC(=O)Nc3cc(OC)c(OC)c(OC)c32)c1 (stereo not given) |  |  | inactive | 
40 | COc1cc2c(c(OC)c1OC)C(c1cc(F)ccc1F)NC(=O)N2 (stereo not given) | 100 | 17 |  | 
41 | COc1cc2c(c(OC)c1OC)C(c1ccccc1Cl)NC(=O)N2 (stereo not given) |  |  | inactive | 
42 | COc1cc2c(c(OC)c1OC)C(c1cc(-c3ccccc3)ccc1F)NC(=O)N2 (stereo not given) |  |  | inactive | 
